# Rows were chosen to be rich in hits. Some 3.1% of all compounds tested hit in one or more screens of this group.
# PRMT1 FP inh: inhibitors of human PRMT1 | recombinant PRMT1, activity-based probe fluorescence polarization | inhibition, % at 2.79 µM | 1.3% of 370,000 active | AID 652257;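 active = inhibition above about 21% made by adding two undisclosed values, limit read from the data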
# UHRF1 binding: UHRF1 methyl-DNA binding inhibition; Q96T88; UHRF1 binding to methylated oligo, TR-FRET; inhibition, % at 4.4 µM; 0.75% of 370,000 active; AID 687016; in the data active = inhibition above about 21%;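 also: UHRF1 SRA domain binding a hemimethylated CpG hairpin DNA probe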
# RBBP9 inh: human RBBP9 hydrolase inhibition; AID 1515; inhibition, % at 7.94 µM; recombinant RBBP9, FP-Rh probe fluorescence polarization; 0.2% of 220,000 active; O75884;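 active = inhibition above the campaign mean of all tested compounds plus 3 SD, cut at about 14% in these data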
# Target sequence (O75884 whole entry, looked up): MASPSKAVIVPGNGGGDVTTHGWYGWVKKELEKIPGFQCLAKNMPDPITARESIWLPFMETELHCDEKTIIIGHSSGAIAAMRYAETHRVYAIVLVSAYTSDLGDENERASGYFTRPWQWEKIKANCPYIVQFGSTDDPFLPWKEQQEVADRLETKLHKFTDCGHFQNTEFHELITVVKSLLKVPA
#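 Material: RBBP9 protein. Amount: RBBP9 at 2.5 µM in dispensed solution, before mixing. Schedule: 30 min then 45 min, 25 °C. Medium: Tris buffer pH 8.0, NaCl, Pluronic. Measured by: fluorescence polarization. Measure: percent inhibition from mP, scaled between DMSO and no-protein wells. Replication: one well per compound.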
# LEDGF integ inh: blocks HIV-1 LEDGF/p75-dependent DNA integration; TR-FRET IN-LEDGF/p75 DNA integration, Eu/Cy5; inhibition, % at 3.7 µM; 0.64% of 370,000 active;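 active = inhibition above the screen-wide mean plus 3 SD, cut at about 13% in these data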;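 also: signal is the Cy5 over europium emission ratio at 671 and 618 nm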
# MBD2 inh: inhibitors of human MBD2 binding to methylated oligonucleotide; Q9UBB5; inhibition, % at 4.4 µM; 0.31% of 370,000 active; TR-FRET; in the data active = inhibition above about 13%
# Target sequence (Q9UBB5 whole entry, looked up): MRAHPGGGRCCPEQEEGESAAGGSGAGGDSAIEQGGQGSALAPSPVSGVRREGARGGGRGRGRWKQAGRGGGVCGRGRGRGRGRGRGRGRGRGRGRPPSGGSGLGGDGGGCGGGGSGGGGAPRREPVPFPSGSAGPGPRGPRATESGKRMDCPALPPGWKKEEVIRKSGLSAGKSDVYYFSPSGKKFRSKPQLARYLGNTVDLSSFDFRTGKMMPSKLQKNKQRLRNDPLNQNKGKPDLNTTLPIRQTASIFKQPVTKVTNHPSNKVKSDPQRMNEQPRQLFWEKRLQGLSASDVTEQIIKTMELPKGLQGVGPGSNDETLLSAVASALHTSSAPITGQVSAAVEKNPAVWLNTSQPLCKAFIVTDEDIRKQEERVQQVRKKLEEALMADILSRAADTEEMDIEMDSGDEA
# ABHD5-PLIN5 inh: ABHD5-PLIN5 protein interaction inhibition; Q00G26+Q8WTS1; Split G. princeps luciferase complementation, luminescence, 4 h; inhibition, % at 4 µM; 0.78% of 360,000 active;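 active = inhibition above the mean inhibition across every tested compound plus 3 SD, cut at about 22% in these data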
# A number is an active result; 0 = inactive; - = not tested or not shown.
SMILES,PRMT1 FP inh,UHRF1 binding,RBBP9 inh,LEDGF integ inh,MBD2 inh,ABHD5-PLIN5 inh
O=c1c2ccccc2n(Cc2ccco2)n1[C@@H](Cc1ccccc1)Cn1cc(-c2ccc(-c3ccccc3)cc2)nn1,0,0,-,0,0,-
Clc1ccc(-c2nnc3sc(-c4ccccn4)nn23)cc1,-,-,0,-,-,-
COc1ccc(Cn2cc(CN3[C@@H](c4ccccc4)COc4cc(Br)ccc4S3(=O)=O)nn2)cc1,0,0,-,0,0,-
CCCCCCCCN1C(=O)[C@@H](CC(=O)NCc2cccs2)C[C@@]2(C(=O)OC)C1=C[C@H](COCc1ccccc1)O[C@@H]2C,0,0,-,0,0,-
O=C(CSc1nnc(C2COc3ccccc3O2)o1)N1CCCC1 (configuration not stated),23,0,0,0,0,0
Cc1nc2c(C)c(C)c(C)c(C)c2nc1C,0,0,0,0,0,0
CC12COC3(P(=O)(c4ccccc4)c4ccccc4)CC1CCC23CP(=O)(c1ccccc1)c1ccccc1 (configuration not stated),0,22,0,0,0,0
CCN(C(=O)COC(=O)c1ccccc1NCCO)c1cccc2ccccc12,0,91.0,-,0,0,0
OC(c1ccccc1)(c1ccccc1)C1CCN(CCCNc2cccc(OC(F)(F)F)c2)CC1,0,0,-,0,0,-
COc1ccc(/C=C2/CN(Cc3ccc(OC)cc3OC)C3=NC(c4ccc5ccccc5c4)CC(=O)N32)cc1 (configuration not stated),0,0,-,0,0,-
CN1CCN(c2nc3c(c(=O)n(C)c(=O)n3C)n2Cc2ccccc2F)CC1,0,60,-,0,0,0
COc1ccc(/C=N/N2C(=O)CSC2=S)cc1,0,63,0,0,0,0
CN(C)C(=O)C[C@H]1C[C@@H]2c3cc(NC(=O)NC4CCCC4)ccc3O[C@@H]2[C@@H](CO)O1,0,0,-,0,0,-
Cc1ccc(NC(=O)C(=O)NCC2OCCc3ccccc32)cc1 (configuration not stated),0,57,0,0,0,0
Cc1cccc2nc(CSc3ccc(Cl)cc3)cn12,0,0,0,0,0,0
CC1CCN(C(=O)c2ncn3c2C(=O)NC[C@@H]3C)CC1,0,0,-,0,0,-
O=C(O)CCSc1ccccn1,0,0,0,0,0,0
O=C(CSc1nc2ccccc2c(=O)[nH]1)c1ccc(O)c(O)c1,23,0,0,0,0,0
O=C(c1nc2ccccn2c1CNCCCn1cccn1)N1CCCC1,0,24,0,0,0,0
COC(=O)c1ccc(C(=O)O)nc1,0,22,0,0,0,0
NS(=O)(=O)c1ccccc1,0,0,0,0,0,0
CN(C)C(=O)N1CCN(C(=O)[C@H]2O[C@@H](n3ccc(N)nc3=O)[C@H](O)[C@@H]2O)CC1,0,0,-,0,0,-
O=C(C[n+]1ccc(/C=C/c2ccccc2)cc1)c1ccc2c(c1)OCCO2,0,0,0,0,0,23
CCN(CC)C(=O)CC[C@@H]1CC[C@]2(CCCN(S(=O)(=O)c3ccccc3)C2)O1,0,0,-,0,0,-
CN(CC(=O)Nc1cccc(F)c1)C(=O)c1cn(-c2ccccc2)nc1-c1ccccc1,0,24,-,0,0,0
SMILES,PRMT1 FP inh,UHRF1 binding,RBBP9 inh,LEDGF integ inh,MBD2 inh,ABHD5-PLIN5 inh
NS(=O)(=O)c1ccc(N=Nc2c[nH]c(=O)c(O)c2)cc1,27,0,0,0,0,0
CCC(C)[C@H](NC(=O)OC(C)(C)C)C(=O)N[C@@H](Cc1ccccc1)C(=O)OC (some centres not stated),0,0,-,0,0,-
Cc1cc(C)c(-c2c(O)c3cccnc3n(C)c2=O)c(C)c1,0,28.7,-,0,0,0
COC(=O)c1nn(-c2ccc(OC)cc2)c(=O)cc1NN,0,0,0,0,0,0
Cc1cccc(C)c1NC(=O)c1nc(S(=O)(=O)Cc2ccccc2)ncc1Cl,0,0,-,0,0,71
Cc1noc(/C=C/c2ccco2)c1S(=O)(=O)N1CCC(C(=O)N2CCc3ccccc3C2)CC1,-,-,0,-,-,22
N#CC1=C(N)SC(N)=C(C#N)C1c1ccc([N+](=O)[O-])cc1,31,0,0,0,0,0
COc1ccc(C2(c3ccc(OC)cc3)NC(=O)N(CC(=O)Nc3ccc(C(N)=O)cc3)C2=O)cc1,0,41.8,-,0,0,0
CC(O)CNc1ccc(-c2n[nH]c(=O)c3ccccc23)cc1[N+](=O)[O-] (configuration not stated),0,0,-,0,0,0
C=CCNC(=O)c1ccc(-n2cccc2)cc1,0,23.8,0,0,0,0
COc1ccc(N2C(=O)N3[C@H](c4ccc(Cl)cc4)[C@@H]4C(=O)N(C5CCCCC5)C(=O)[C@@H]4[C@]3(C)C2=O)cc1,0,22,-,0,0,0
O=C(NCC1CCCO1)c1cc(S(=O)(=O)N2CCOCC2)c(Cl)cc1Cl (configuration not stated),0,23,-,0,0,0
C/C(=N\NC(=O)c1cc(O)ccc1O)c1cccc(NC(=O)c2cccc(Cl)c2)c1,31,0,-,55,0,0
OCc1cn(-c2ccccc2)nc1-c1ccco1,0,0,0,0,0,0
COc1cc(/C=C2\CC/C(=C\c3ccc(OCCO)c(OC)c3)C2=O)ccc1OCCO,0,0,0,0,0,0
CC(=O)Nc1sc2c(c1-c1nc(-c3ccccc3)cs1)CCN(C(C)C)C2,0,0,-,0,0,-
S=c1[nH]nc(-c2ccco2)n1/N=C/c1ccc(Cl)c(Cl)c1,22.3,0,0,0,0,0
CC(=O)c1ccc(NC(=O)c2ccc3nc(-c4ccco4)c(-c4ccco4)nc3c2)cc1,-,-,0,-,-,0
COc1ccc(-c2cc(OC(=O)c3ccc(F)cc3)c3c(C)oc(C)c3c(=O)c2)cc1,-,-,0,-,-,-
C/C=C\C=C/C(=O)Nc1cccc(C2=NOC3(C2)C[C@@H](C(N)=O)N(C(=O)/C=C/C=C\C)C3)c1 (some centres not stated),-,-,-,-,-,0
COc1cccc(C2=CC(=O)C[C@H](c3ccc(Cl)cc3)C2)c1,0,0,-,0,0,0
COc1ccc(OC)c(CNc2c(C=O)c(=O)[nH]c3ccccc23)c1,0,43,-,0,0,0
O=C1C(Cl)=C(N2CCOCC2)C(=O)N1c1cccc(Cl)c1,22,0,0,0,0,0
COC(=O)[C@]12C[C@H](CC(=O)N3CCN(C(=O)C4CC4)CC3)C(=O)N(Cc3ccc(Cl)cc3Cl)C1=C[C@H](C(C)C)O[C@@H]2C1CC1,0,0,-,0,0,-
Cc1ccccc1N1CCN(C2CCCN(C(=O)CN3CCCC3=O)C2)CC1 (configuration not stated),0,0,-,0,0,0
COC(=O)c1ccc(NC(=O)C2CCCN2C(=O)OCc2ccccc2)cc1 (configuration not stated),0,23.8,-,0,0,0
